Data reported in ChEMBL document CHEMBL3997766, “Synthesis and pre-clinical studies of new amino-acid ester thiazolide prodrugs” (Eur J Med Chem, 2017).
Each block holds one molecule with its values, some of them ahead of it.

How the values were obtained:
Plasma [1] = assay: Drug metabolism in Sprague-Dawley rat assessed as RM-4848 formation in plasma at 30 mg/kg, po measured at 0.25 to 0.5 post dose; assay type: ADME, organism-based; settings: in vivo
How it was run: (§1)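 Rats in groups of three received one compound as a single oral dose (30 mg/kg) or a single intravenous injection (6 mg/kg), with four compounds studied separately. Serial blood samples were drawn at 5, 10, 15 and 30 min and at 1, 2, 4, 8, 23 and 24 h post-dose. Plasma parent drug and metabolites were quantified and PK parameters were derived.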

Rattus norvegicus [2] = assay: Elimination half life in Sprague-Dawley rat assessed as RM-4848 level in plasma at 30 mg/kg, po administered as single dose; assay type: ADME, organism-based; settings: in vivo; how it was run: as §1
Rattus norvegicus [3] = assay: Cmax in Sprague-Dawley rat assessed as RM-4848 level in plasma at 30 mg/kg, po administered as single dose; assay type: ADME, organism-based; set-up: dose 30 mg/kg, route oral; settings: in vivo; how it was run: as §1
Rattus norvegicus [4] = assay: AUC (0 to t) in Sprague-Dawley rat assessed as RM-4848 level in plasma at 30 mg/kg, po administered as single dose; assay type: ADME, organism-based; settings: in vivo; how it was run: as §1
Rattus norvegicus [5] = assay: Tmax in Sprague-Dawley rat assessed as RM-4848-glucuronide level in plasma at 30 mg/kg, po administered as single dose; assay type: ADME, organism-based; settings: in vivo
How it was run: (§2)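 Rats in groups of three got a single oral dose (30 mg/kg) or a single intravenous injection (6 mg/kg). Serial blood samples were taken at 5, 10, 15 and 30 min and at 1, 2, 4, 8, 23 and 24 h post-dose for plasma drug and glucuronide levels. Bioavailability came from oral versus intravenous AUC after dose correction to 30 mg/kg.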

Rattus norvegicus [6] = assay: Cmax in Sprague-Dawley rat assessed as RM-4848-glucuronide level in plasma at 30 mg/kg, po administered as single dose; assay type: ADME, organism-based; set-up: dose 30 mg/kg, route oral; settings: in vivo; how it was run: as §1
Rattus norvegicus [7] = assay: AUC (0 to t) in Sprague-Dawley rat assessed as RM-4848-glucuronide level in plasma at 30 mg/kg, po administered as single dose; assay type: ADME, organism-based; settings: in vivo; how it was run: as §1
Rattus norvegicus [8] = assay: Elimination half life in Sprague-Dawley rat assessed as RM-4848-glucuronide level at 30 mg/kg, po administered as single dose; assay type: ADME, organism-based; settings: in vivo; how it was run: as §1
Rattus norvegicus [9] = assay: Oral bioavailability in Sprague-Dawley rat assessed as RM-4848 level in plasma at 30 mg/kg administered as single dose; assay type: ADME, organism-based; settings: in vivo
How it was run: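 Groups of three rats received a single oral dose (30 mg/kg) or intravenous dose (6 mg/kg), with serial blood sampling from 5 min to 24 h. Absolute bioavailability came from the AUC after oral versus intravenous dosing, with the AUC corrected for dose to 30 mg/kg.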

Plasma [10] = assay: Drug metabolism in Sprague-Dawley rat assessed as RM-4848 formation in plasma at 6.4 mg/kg, iv measured at 1 to 4 hrs post dose; assay type: ADME, organism-based; settings: in vivo
Rattus norvegicus [11] = assay: Elimination half life in Sprague-Dawley rat assessed as RM-4848 level in plasma at 6.4 mg/kg, iv; assay type: ADME, organism-based; settings: in vivo
Rattus norvegicus [12] = assay: Drug metabolism in Sprague-Dawley rat assessed as RM-4848-glucuronide formation at 6.4 mg/kg, iv measured at 0.25 to 1 hrs post dose; assay type: ADME, organism-based; settings: in vivo
Rattus norvegicus [13] = assay: Cmax in Sprague-Dawley rat assessed as RM-4848 level in plasma at 6 mg/kg, iv administered as single dose; assay type: ADME, organism-based; set-up: dose 6 mg/kg, route intravenous; settings: in vivo; how it was run: as §1
Rattus norvegicus [14] = assay: AUC (0 to t) in Sprague-Dawley rat assessed as RM-4848 level in plasma at 6 mg/kg, iv administered as single dose; assay type: ADME, organism-based; settings: in vivo; how it was run: as §1
Rattus norvegicus [15] = assay: Cmax in Sprague-Dawley rat assessed as RM-4848-glucuronide level at 6 mg/kg, iv administered as single dose; assay type: ADME, organism-based; set-up: dose 6 mg/kg, route intravenous; settings: in vivo; how it was run: as §1
Rattus norvegicus [16] = assay: AUC (0 to t) in Sprague-Dawley rat assessed as RM-4848-glucuronide level at 6 mg/kg, iv administered as single dose; assay type: ADME, organism-based; settings: in vivo; how it was run: as §1
Rattus norvegicus [17] = assay: Elimination half life in Sprague-Dawley rat assessed as RM-4848-glucuronide level at 6.4 mg/kg, iv; assay type: ADME, organism-based; settings: in vivo
Plasma [18] = assay: Drug metabolism in Sprague-Dawley rat assessed as RM-4848-glucuronide formation in plasma at 6 mg/kg, iv administered as single dose; assay type: ADME, organism-based; settings: in vivo; how it was run: as §1
Plasma [19] = assay: Drug metabolism in Sprague-Dawley rat assessed as RM4848-glucuronide formation in plasma at 30 mg/kg, po measured at 0.25 to 0.5 post dose; assay type: ADME, organism-based; settings: in vivo; how it was run: as §1
Rattus norvegicus [20] = assay: Tmax in Sprague-Dawley rat assessed as RM-4848-glucuronide formation at 6.4 mg/kg, iv; assay type: ADME, organism-based; settings: in vivo; how it was run: as §2
Plasma [21] = assay: Drug level in Sprague-Dawley rat plasma treated with RM-5061 at 10 to 75 mg/kg administered via oral gavage qd for 28 consecutive days; assay type: ADME, organism-based; settings: in vivo
How it was run: (§3)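 In a sub-acute study, Sprague-Dawley rats were dosed once daily for 28 consecutive days at 10, 30 or 75 mg/kg, given as a yellow suspension. There were four groups of up to 30 rats each (15M/15F) to assess systemic exposure.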

Plasma [22] = assay: Elimination half life in Sprague-Dawley rat assessed as tizoxanide-glucuronide level in plasma at 10 to 75 mg/kg administered via oral gavage qd for 28 consecutive days; assay type: ADME, organism-based; settings: in vivo; how it was run: as §3
Canis familiaris = assay: Drug level in Beagle dog plasma treated with RM-5061 up to 25 mg/kg administered orally as gelatin capsule once daily for 28 days measured on day 1 and 29; assay type: ADME, organism-based, Canis lupus familiaris; settings: in vivo, po, 672 h
How it was run: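 Beagle dogs received the drug orally in a single gelatin capsule at 5, 15 or 25 mg/kg once daily for 28 consecutive days in a sub-acute toxicity study assessing systemic exposure.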

Rattus norvegicus [23] = assay: Drug level in Sprague-Dawley rat treated with Nitazoxanide at 6 mg/kg, iv measured at 0.7 to 2.1 hrs post dose; assay type: ADME, organism-based; settings: in vivo
Plasma [24] = assay: Elimination half life in Sprague-Dawley rat assessed as tizoxanide level in plasma at 10 to 75 mg/kg administered via oral gavage qd for 28 consecutive days; assay type: ADME, organism-based; settings: in vivo; how it was run: as §3
Plasma [25] = assay: Drug level in Sprague-Dawley rat plasma treated with RM5064 at 30 mg/kg, po administered as single dose; assay type: ADME, organism-based; settings: in vivo; how it was run: as §1
Rattus norvegicus [26] = assay: Drug level in Sprague-Dawley rat treated with RM5038 at 6.4 mg/kg, iv measured at 0.25 to 1 hrs post dose; assay type: ADME, organism-based; settings: in vivo
Rattus norvegicus [27] = assay: Drug level in Sprague-Dawley rat treated with RM5064 at 6.4 mg/kg, iv measured at 0.25 to 1 hrs post dose; assay type: ADME, organism-based; settings: in vivo
Plasma [28] = assay: Drug level in Sprague-Dawley rat plasma treated with RM5038 at 6 mg/kg, iv administered as single dose; assay type: ADME, organism-based; settings: in vivo; how it was run: as §1

- Drug metabolism (Plasma [1]): Metabolite_Detected
- beta t1/2 (Rattus norvegicus [2]): 3 h
- Cmax (Rattus norvegicus [3]): 0.101 µg/mL
- AUCt (Rattus norvegicus [4]): 0.13 µg·h/mL
- Tmax (Rattus norvegicus [5]): 15 to 30 min
- Cmax (Rattus norvegicus [6]): 2.08 µg/mL
- AUCt (Rattus norvegicus [7]): 10.04 µg·h/mL
- beta t1/2 (Rattus norvegicus [8]): 6.14 h
- F (Rattus norvegicus [9]): 1%
- Drug metabolism (Plasma [10]): Metabolite_Detected
- beta t1/2 (Rattus norvegicus [11]): 40.2 min
- Drug metabolism (Rattus norvegicus [12]): Metabolite_Detected
- Cmax (Rattus norvegicus [13]): 9.98 µg/mL
- AUCt (Rattus norvegicus [14]): 3.48 µg·h/mL
- Cmax (Rattus norvegicus [15]): 17.3 µg/mL
- AUCt (Rattus norvegicus [16]): 19.4 µg·h/mL
- beta t1/2 (Rattus norvegicus [17]): 2.5 to 3.2 h
- Drug metabolism (Plasma [18]): Metabolite_Detected
- Drug metabolism (Plasma [19]): Metabolite_Detected
- Tmax (Rattus norvegicus [20]): 15 to 60 min
SMILES: CC(=O)Oc1ccccc1C(=O)Nc1ncc(Cl)s1

- Drug metabolism (Plasma [21]): Metabolite_Detected
- beta t1/2 (Plasma [22]): 1.5 to 11 h
- Drug metabolism (Canis familiaris): Metabolite_Detected
SMILES: O=C(Nc1ncc([N+](=O)[O-])s1)c1ccccc1O[C@@H]1O[C@H](C(=O)O)[C@@H](O)[C@H](O)[C@H]1O

- Drug metabolism (Rattus norvegicus [23]): Metabolite_Detected
- Drug metabolism (Plasma [21]): Metabolite_Detected
- beta t1/2 (Plasma [24]): 0.7 to 3.7 h
- Drug metabolism (Canis familiaris): Metabolite_Detected
SMILES: O=C(Nc1ncc([N+](=O)[O-])s1)c1ccccc1O [TIZOXANIDE]

- Drug metabolism (Plasma [25]): Metabolite_Detected
- Drug metabolism (Rattus norvegicus [26]): Metabolite_Detected
- Drug metabolism (Rattus norvegicus [27]): Metabolite_Detected
- Drug metabolism (Plasma [28]): Metabolite_Detected
SMILES: O=C(Nc1ncc(Cl)s1)c1ccccc1O[C@@H]1O[C@H](C(=O)O)[C@@H](O)[C@H](O)[C@H]1O
